Results from ChEMBL document CHEMBL1125920, “Synthesis and biological activity of 5-alkyl-1,7,8-trisubstituted-6-fluoroquinoline-3-carboxylic acids” (1991).
Values after ≈ are worked out from the molar mass of the structure shown.

Columns and labels:
[1] = tested on: Enterobacter cloacae; test: Antibacterial activity against gram negative organism, […] (MA2646); format: functional
[2] = tested on: Pseudomonas aeruginosa; test: Antibacterial activity was determined against gram negative organism, Pseudomonas aeruginosa (UI-18); format: functional
Method in brief: (§1)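 MIC by standard microtitration against a panel of 10 representative Gram-negative and Gram-positive organisms; values reported in µg/mL.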

[3] = tested on: Bacteria; test: Antibacterial activity was determined against gram negative organism, Providencia rettgeri. (M1771); format: functional; method in brief: as §1
[4] = tested on: Streptococcus pneumoniae; test: Antibacterial activity was determined against gram positive organism, Streptococcus pneumoniae (SV-1); format: functional; method in brief: as §1
[5] = tested on: Enterococcus faecalis; test: Antibacterial activity was determined against gram positive organism, Streptococcus faecalis (MGH-2); format: functional; method in brief: as §1
[6] = tested on: Streptococcus pyogenes; test: Antibacterial activity was determined against gram positive organism, Streptococcus pyogenes (C203); format: functional; method in brief: as §1
[7] = tested on: Staphylococcus aureus; test: Antibacterial activity was determined against gram positive organism, Staphylococcus aureus (H228); format: functional; method in brief: as §1
[8] = tested on: Staphylococcus aureus; test: Antibacterial activity was determined against gram positive organism, Staphylococcus aureus (UC76); format: functional; method in brief: as §1
[9] = MIC ratio measured as the mean MICs of gram-negative bacteria; format: functional
Method in brief: (§2)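 Geometric mean of the MICs (µg/mL) over the Gram-negative or the Gram-positive strains of the 10-organism microtitration panel, calculated separately for each class.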

[10] = MIC ratio measured as the mean MICs of gram-positive bacteria; format: functional; method in brief: as §2
[11] = target: DNA gyrase (Escherichia coli) (UniProt P0AES6+P0AES4)
[12] = tested on: Escherichia coli; test: Antibacterial activity was determined against gram negative organism, E. coli(vogel); format: functional; method in brief: as §1
[13] = tested on: Klebsiella pneumoniae; test: Antibacterial activity was determined against gram negative organism, K. pneumoniae (MGH-2); format: functional; method in brief: as §1

Molecule CC1CN(c2c(F)cc3c(=O)c(C(=O)O)cn(C4CC4)c3c2F)CCN1 (stereo not given) has an MIC [1] of 0.05 µg/mL (≈ 0.138 µM), an MIC [2] of 0.4 µg/mL (≈ 1.1 µM) and an MIC [3] of 0.1 µg/mL (≈ 0.275 µM). The MIC [4] was 0.4 µg/mL (≈ 1.1 µM), the MIC [5] was 0.4 µg/mL (≈ 1.1 µM) and the MIC [6] was 0.4 µg/mL (≈ 1.1 µM). The MIC [7] was 0.2 µg/mL (≈ 0.55 µM), the MIC [8] was 0.1 µg/mL (≈ 0.275 µM) and the Ratio [9] was 0.066. It also gave a Ratio [10] of 0.26 and a DNA cleavage [11] of 1 µg/mL.
Work on CCn1cc(C(=O)O)c(=O)c2cc(F)c(N3CCNCC3)c(F)c21 yielded an MIC [1] of 0.1 µg/mL (≈ 0.296 µM), an MIC [12] of 0.1 µg/mL (≈ 0.296 µM) and an MIC [13] of 0.1 µg/mL (≈ 0.296 µM). The MIC [2] was 0.8 µg/mL (≈ 2.37 µM), the MIC [3] was 0.2 µg/mL (≈ 0.593 µM) and the MIC [4] was 3.1 µg/mL (≈ 9.19 µM). It also gave an MIC [5] of 1.6 µg/mL (≈ 4.74 µM), an MIC [6] of 3.1 µg/mL (≈ 9.19 µM) and an MIC [7] of 1.6 µg/mL (≈ 4.74 µM). For the same molecule, the MIC [8] was 0.4 µg/mL (≈ 1.19 µM), the Ratio [9] was 0.17 and the Ratio [10] was 0.27. It also gave a DNA cleavage [11] of 2.5 µg/mL.
Cc1c(F)c(N2CCNCC2)cc2c1c(=O)c(C(=O)O)cn2-c1ccc(F)cc1F gave an MIC [1] of 0.05 µg/mL (≈ 0.12 µM), an MIC [12] of 0.05 µg/mL (≈ 0.12 µM) and an MIC [13] of 0.1 µg/mL (≈ 0.24 µM). The MIC [2] was 0.8 µg/mL (≈ 1.92 µM), the MIC [3] was 0.2 µg/mL (≈ 0.479 µM) and the MIC [4] was 0.05 µg/mL (≈ 0.12 µM). For the same molecule, the MIC [5] was 0.2 µg/mL (≈ 0.479 µM), the MIC [6] was 0.1 µg/mL (≈ 0.24 µM) and the MIC [7] was 0.1 µg/mL (≈ 0.24 µM). The MIC [8] was 0.025 µg/mL (≈ 0.0599 µM), the Ratio [9] was 0.13 and the Ratio [10] was 0.076. The DNA cleavage [11] was 3 µg/mL.
Work on O=C(O)c1cn(C2CC2)c2c(Cl)c(N3CCNCC3)c(F)cc2c1=O yielded an MIC [1] of 0.025 µg/mL (≈ 0.0683 µM), an MIC [12] of 0.025 µg/mL (≈ 0.0683 µM) and an MIC [13] of 0.05 µg/mL (≈ 0.137 µM). The MIC [2] was 0.4 µg/mL (≈ 1.09 µM), the MIC [3] was 0.1 µg/mL (≈ 0.273 µM) and the MIC [4] was 0.1 µg/mL (≈ 0.273 µM). The MIC [5] was 0.4 µg/mL (≈ 1.09 µM), the MIC [6] was 0.2 µg/mL (≈ 0.547 µM) and the MIC [7] was 0.1 µg/mL (≈ 0.273 µM). The MIC [8] was 0.05 µg/mL (≈ 0.137 µM), the Ratio [9] was 0.066 and the Ratio [10] was 0.13. For the same molecule, the DNA cleavage [11] was 0.5 µg/mL.
Work on CC1CN(c2cc3c(cc2F)c(=O)c(C(=O)O)cn3-c2ccc(F)cc2F)CCN1 (stereo not given) [TEMAFLOXACIN] yielded an MIC [1] of 0.05 µg/mL (≈ 0.12 µM), an MIC [12] of 0.05 µg/mL (≈ 0.12 µM) and an MIC [13] of 0.1 µg/mL (≈ 0.24 µM). The MIC [2] was 1.6 µg/mL (≈ 3.83 µM), the MIC [3] was 0.2 µg/mL (≈ 0.479 µM) and the MIC [4] was 0.1 µg/mL (≈ 0.24 µM). The MIC [5] was 0.2 µg/mL (≈ 0.479 µM), the MIC [6] was 0.1 µg/mL (≈ 0.24 µM) and the MIC [7] was 0.1 µg/mL (≈ 0.24 µM). For the same molecule, the MIC [8] was 0.025 µg/mL (≈ 0.0599 µM), the Ratio [9] was 0.15 and the Ratio [10] was 0.087. For the same molecule, the DNA cleavage [11] was 0.75 µg/mL.
For O=C(O)c1cn(-c2ccc(F)cc2F)c2cc(N3CCNCC3)c(F)cc2c1=O, the MIC [1] was 0.05 µg/mL (≈ 0.124 µM), the MIC [12] was 0.05 µg/mL (≈ 0.124 µM) and the MIC [13] was 0.1 µg/mL (≈ 0.248 µM). For the same molecule, the MIC [2] was 0.8 µg/mL (≈ 1.98 µM), the MIC [3] was 0.1 µg/mL (≈ 0.248 µM) and the MIC [4] was 0.1 µg/mL (≈ 0.248 µM). It also gave an MIC [5] of 0.4 µg/mL (≈ 0.992 µM), an MIC [6] of 0.2 µg/mL (≈ 0.496 µM) and an MIC [7] of 0.4 µg/mL (≈ 0.992 µM). For the same molecule, the MIC [8] was 0.05 µg/mL (≈ 0.124 µM), the Ratio [9] was 0.11 and the Ratio [10] was 0.17.
CCn1cc(C(=O)O)c(=O)c2cc(F)c(N3CC(C)NC(C)C3)cc21 (stereo not given) gave an MIC [1] of 0.2 µg/mL (≈ 0.576 µM), an MIC [12] of 0.2 µg/mL (≈ 0.576 µM) and an MIC [13] of 0.4 µg/mL (≈ 1.15 µM). For the same molecule, the MIC [2] was 6.3 µg/mL (≈ 18.1 µM), the MIC [3] was 0.8 µg/mL (≈ 2.3 µM) and the MIC [4] was 1.6 µg/mL (≈ 4.61 µM). The MIC [5] was 1.6 µg/mL (≈ 4.61 µM), the MIC [6] was 1.6 µg/mL (≈ 4.61 µM) and the MIC [7] was 1.6 µg/mL (≈ 4.61 µM). It also gave an MIC [8] of 0.4 µg/mL (≈ 1.15 µM), a Ratio [9] of 0.6 and a Ratio [10] of 1.21.
Work on NC1CCN(c2cc3c(cc2F)c(=O)c(C(=O)O)cn3-c2ccc(F)cc2F)C1 (stereo not given) yielded an MIC [1] of 0.05 µg/mL (≈ 0.124 µM), an MIC [12] of 0.025 µg/mL (≈ 0.062 µM) and an MIC [13] of 0.05 µg/mL (≈ 0.124 µM). It also gave an MIC [2] of 0.4 µg/mL (≈ 0.992 µM), an MIC [3] of 0.1 µg/mL (≈ 0.248 µM) and an MIC [4] of 0.025 µg/mL (≈ 0.062 µM). For the same molecule, the MIC [5] was 0.1 µg/mL (≈ 0.248 µM), the MIC [6] was 0.025 µg/mL (≈ 0.062 µM) and the MIC [7] was 0.05 µg/mL (≈ 0.124 µM). It also gave an MIC [8] of 0.013 µg/mL (≈ 0.0322 µM), a Ratio [9] of 0.076 and a Ratio [10] of 0.033.
CCNCC1CCN(c2cc3c(cc2F)c(=O)c(C(=O)O)cn3-c2ccc(F)cc2F)C1 (stereo not given) showed an MIC [1] of 0.4 µg/mL (≈ 0.898 µM), an MIC [12] of 0.2 µg/mL (≈ 0.449 µM) and an MIC [13] of 0.8 µg/mL (≈ 1.8 µM). The MIC [2] was 3.1 µg/mL (≈ 6.96 µM), the MIC [3] was 1.6 µg/mL (≈ 3.59 µM) and the MIC [4] was 0.1 µg/mL (≈ 0.224 µM). The MIC [5] was 0.2 µg/mL (≈ 0.449 µM), the MIC [6] was 0.1 µg/mL (≈ 0.224 µM) and the MIC [7] was 0.1 µg/mL (≈ 0.224 µM). The MIC [8] was 0.025 µg/mL (≈ 0.0561 µM), the Ratio [9] was 0.79 and the Ratio [10] was 0.087.
Molecule CCn1cc(C(=O)O)c(=O)c2cc(F)c(N3CCNCC3)cc21 [NORFLOXACIN] has an MIC [3] of 0.025 µg/mL (≈ 0.0783 µM), a Ratio [9] of 0.057 and a Ratio [10] of 0.61. It also gave a DNA cleavage [11] of 1 µg/mL.
